The values below come from the RNAGym collection of RNA variant scans (doi:10.1126/science.aae0568).

Variants at the floor of the assay were thinned out. Where only a bound is given, the exact number is not on record here.

To fix the notation:
B1: tRNA (parent)
chain: GUUCCGUUGGCGUAAUGGUAACGCGUCUCCCUCCUAAGGAGAAGACUGCGGGUUCGAGUCCCGUACGGAACG

Variants of B1 are the subject of this data set. Put plainly: yeast fitness relative to wild type (ratio to wild type); higher = fitter; tRNA-Arg(CCU), competitive growth, 37 C, YPD. Put shortly: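 For this measurement, the tRNA-Arg(CCU) gene was varied by chemical synthesis at a 3% per-site mutation rate across 69 sites, and each variant was placed at the native genomic locus in Saccharomyces cerevisiae. The pooled strains went through a 24-hour competition in YPD at 37°C in six parallel replicates, with amplicons from start and end populations read by 100-nucleotide paired-end sequencing. Darwinian fitness relative to wild type followed from the change in each genotype's frequency. Genotypes needed ≥ 100 starting reads, and estimates < 0.5 were set to 0.5.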
On to C49G G63C G68U, for which the yeast fitness amounted to 0.522.

Turning to G48A G51A, the yeast fitness was 1.04.

Turning to G50A G58C C66U, the yeast fitness came out at 0.649. G48A G63A: the yeast fitness was 0.887. C49G U53C: the yeast fitness stood at 0.723. With C49G G56A A69C the figure was 0.73. For G48A G68U A69C, the yeast fitness came out at 0.524.

With G51A U54C, the yeast fitness turned out to be 0.715. Consider C49U C61G A69C, for which the yeast fitness was found to be 0.559. With C49A C60G the figure was 0.638.

For the variant U53A A57U C60A A70U, the yeast fitness was ≤ 0.5. For G52C A57U A69U, the yeast fitness is ≤ 0.5. With G48A C61G the figure was 0.559; with C49U C55U C61A, ≤ 0.5; with G48C G67C A70U, 0.53. Regarding C49U C62G, the yeast fitness was 0.704. For G51C U53A, the yeast fitness is 0.544. For C49A G52A C61U, the yeast fitness is ≤ 0.5.

In the case of G48C G52C A57C G58A, the yeast fitness was ≤ 0.5.

Turning to G50A U54G, the yeast fitness was 0.559. With G48A C49A, the yeast fitness stood at 0.969. In the case of G52A A70U, the yeast fitness was 0.767. As for G48C C60A, the yeast fitness turned out to be 0.644. G51A C60U G68A: the yeast fitness was ≤ 0.5.

As to G50A C55U G67C, the yeast fitness came to 0.563.

As for C49U G51A A69U, the yeast fitness amounted to 0.573. G52A A57G G58A: the yeast fitness is 0.565. For G50C A57C C61U, the yeast fitness is 0.613. As to U53G U54A C62U, the yeast fitness is 0.549. As to G52A C66G G68C, the yeast fitness was determined as 0.65. For the variant G50C G56A, the yeast fitness is 0.635. With G52C C55U, the yeast fitness turned out to be 0.522. Turning to U54A C62U G68U, the yeast fitness is ≤ 0.5.

Regarding U54A C62U G68A, the yeast fitness came out at 0.504.

In the case of G52A G58A C60G, the yeast fitness is ≤ 0.5. Regarding C49U G58A, the yeast fitness came to 0.948. For the variant G52A C62U, the yeast fitness was found to be 0.765. Turning to C49A A57C A65G, the yeast fitness was ≤ 0.5. In the case of G48C A65C, the yeast fitness was found to be 0.989. In the case of G48C A57G G63A, the yeast fitness was ≤ 0.5. Next, G48A G56C A65G: 0.543.

Turning to U54C G67C, the yeast fitness came out at 0.944. For the variant U54C G67A, the yeast fitness turned out to be 0.817. On to C49U G52A, for which the yeast fitness was found to be 0.748. As for G50C G52A, the yeast fitness worked out at 0.607. As to G51C C61U, the yeast fitness was determined as 0.604. Regarding G48A C62U A70U, the yeast fitness was 0.824. Regarding U53A C62U A69U, the yeast fitness was ≤ 0.5.

For the variant C49G G68C A70C, the yeast fitness is 0.623. Turning to U54C G68C, the yeast fitness came to 0.776. For the variant C49G G58A, the yeast fitness is 0.844. As to G52C G63C A69C, the yeast fitness was ≤ 0.5.

Regarding G48A C61G A69C, the yeast fitness was 0.603. For G51C C60G G67U, the yeast fitness was ≤ 0.5. Consider U54G C60G G63C, for which the yeast fitness is ≤ 0.5. For C49G G67A, the yeast fitness came to 0.908. Next, C49G G67U: 0.695. On to C49U U54A C55G, for which the yeast fitness is ≤ 0.5. Turning to G48C G51C A69U, the yeast fitness was ≤ 0.5.

For the variant G51A C60G A65C, the yeast fitness is ≤ 0.5.

Turning to G48C G56A, the yeast fitness was found to be 0.905.

Consider G51C G56A G58C, for which the yeast fitness is ≤ 0.5.

Regarding G50C U54A C61A, the yeast fitness was found to be 0.676.

For G50A C62A, the yeast fitness stood at 0.875. With G48A C60U A70U, the yeast fitness came to 0.71. As for G48A C66A G68U A70C, the yeast fitness is ≤ 0.5. For the variant G52A G56C, the yeast fitness was 0.687.

G52A G56A: the yeast fitness came to 0.727.

Regarding C49U G68A, the yeast fitness is 0.85.

Consider C49U G68U, for which the yeast fitness was 0.976. Regarding G48C G56A A70U, the yeast fitness is 0.918.

With C49U C55U A69C, the yeast fitness stood at 0.665. Regarding U53G G56C G67A, the yeast fitness was ≤ 0.5. In the case of G50A U53A C61U, the yeast fitness was determined as 0.532. With G51A A57U A65U G68A A70U, the yeast fitness was ≤ 0.5. Next, G51U A70G: 0.707. As for C49G G56C, the yeast fitness was 0.641.

In the case of G48C A69U, the yeast fitness is 0.95. On to C49U A65U A69U, for which the yeast fitness stood at 0.861. In the case of C49U U59C, the yeast fitness is 0.91. Regarding G51A U59C, the yeast fitness worked out at 0.692. Regarding C49U U53A, the yeast fitness came to 0.791. With G52A C61U G68A, the yeast fitness is 0.561. Consider C49G G52C, for which the yeast fitness was determined as 0.664.

With G50A U59A G67C, the yeast fitness was ≤ 0.5. Turning to C49U G63A, the yeast fitness is 0.908. With C49U G63C the figure was 0.703; with C49U G50A, 0.93; with U54C A57U, 0.595. For the variant G48C G67A, the yeast fitness came to 0.873. For G48C G67U, the yeast fitness came to 0.811. As to G48C G50A, the yeast fitness turned out to be 0.651. Next, G51A C60U G67A: 0.567; C49A C61U C62A G67C: ≤ 0.5; G48C G56A C61A: ≤ 0.5. Take C49A G63A: the yeast fitness was 0.582. For U53A C62G, the yeast fitness came out at 0.598. On to G52C G67A, for which the yeast fitness is 0.709. Regarding U53G A57G, the yeast fitness stood at 0.584. Next, U53A C66U: 0.709; C49U C61U A70G: 0.831; U54A A57C: 0.555. Turning to U53C C60G, the yeast fitness stood at 0.784. In the case of G48C G52C, the yeast fitness turned out to be 0.552. Turning to G48A G51A A69U, the yeast fitness is 0.755.

For the variant G48C C62U, the yeast fitness is 0.899. With G48A G52C U54C the figure was 0.542; with G52C A65U G67C, ≤ 0.5; with C49U A70G, 1.07. As to U53C A57C A65U, the yeast fitness is ≤ 0.5. As to C49G U53A C66U, the yeast fitness is ≤ 0.5.

Consider G48C C55A C61U, for which the yeast fitness is ≤ 0.5. Take U54A U59C C61G: the yeast fitness is ≤ 0.5. As for G48A C55U G63A, the yeast fitness is 0.706. With C49U U54C A70C, the yeast fitness worked out at 0.617. With U54A A57U G63C A69U the figure was ≤ 0.5; with G48A C49U A65G, 0.743; with U53A G67U, 0.657. Take G48C C62U G68C: the yeast fitness came to 0.557.

Consider U53G A57G C62U, for which the yeast fitness was 0.62. For the variant G50C G51A, the yeast fitness amounted to 0.76. As for C49A C62U, the yeast fitness was 0.717. As for U54C A70C, the yeast fitness was found to be 0.925. U54C A70G: the yeast fitness was found to be 0.973. With C49A A70G, the yeast fitness stood at 0.675. As for C49A U64G A69C, the yeast fitness was determined as 0.592. For G48C C61G A65U, the yeast fitness was ≤ 0.5. G48C G63C: the yeast fitness is 0.705. For the variant U54A C62A, the yeast fitness amounted to 0.595. Next, U54A C62G: 0.637. For G48C G50A G67A, the yeast fitness was ≤ 0.5. U53C C61A G68A: the yeast fitness is 0.58. For G50C U59A, the yeast fitness is 0.703. On to G48A G67C, for which the yeast fitness was found to be 1.02.

For G48A G67A, the yeast fitness was determined as 0.91.

With G50A A70C, the yeast fitness was determined as 0.823. As to U54A A69U, the yeast fitness turned out to be 0.671.

Turning to C49G A70C, the yeast fitness came out at 0.845. With C49G A70U the figure was 0.872; with C49G A70G, 0.832. Consider G52C G68A, for which the yeast fitness worked out at 0.583. Consider C49U G51C A69C, for which the yeast fitness is ≤ 0.5. In the case of G51C C60U G63A U64G, the yeast fitness is ≤ 0.5. With G48A G58A U59G G67A the figure was ≤ 0.5; with G48A C66U, 0.97; with G48C C49U A70C, 0.592. Next, U54C U59G A70G: 0.615; G52U C55A: 0.555. With C49A G67A G68U, the yeast fitness was ≤ 0.5. Take U53G U64G A69C: the yeast fitness was found to be 0.841.

Take G48A U54A: the yeast fitness was 0.692. U54C C60G: the yeast fitness was determined as 0.539. Turning to C49G G58A C66G, the yeast fitness is 0.564. As to U53A A70C, the yeast fitness was determined as 0.769. As to C49U A65C, the yeast fitness was determined as 0.935. On to C49U A65U, for which the yeast fitness came out at 0.91. As to U53A C55A C62U G63A A65U, the yeast fitness was ≤ 0.5. Take C49U C61U: the yeast fitness worked out at 0.814. In the case of C49U C61A, the yeast fitness is 0.57. In the case of U53C G68C, the yeast fitness turned out to be 0.846.

As for G50A G52C, the yeast fitness was 0.663. Regarding G48A C62U, the yeast fitness is 1.01. Turning to C49U U54G, the yeast fitness worked out at 0.562. G50C A65G: the yeast fitness was determined as 0.766. Next, C49A C55G: ≤ 0.5; U54G G68A: 0.541. Consider G51A C61A G68C, for which the yeast fitness is ≤ 0.5.
